Legend:
[1] = target: T1, CYP2A6 (Homo sapiens, UniProt P11509); assay: Cellular CYP2A6 inhibition screening; assay type: cell-based; settings: for inhibition of cellular CYP2A6: flavoring agent at 500 μM
T1 sequence (P11509 1-494): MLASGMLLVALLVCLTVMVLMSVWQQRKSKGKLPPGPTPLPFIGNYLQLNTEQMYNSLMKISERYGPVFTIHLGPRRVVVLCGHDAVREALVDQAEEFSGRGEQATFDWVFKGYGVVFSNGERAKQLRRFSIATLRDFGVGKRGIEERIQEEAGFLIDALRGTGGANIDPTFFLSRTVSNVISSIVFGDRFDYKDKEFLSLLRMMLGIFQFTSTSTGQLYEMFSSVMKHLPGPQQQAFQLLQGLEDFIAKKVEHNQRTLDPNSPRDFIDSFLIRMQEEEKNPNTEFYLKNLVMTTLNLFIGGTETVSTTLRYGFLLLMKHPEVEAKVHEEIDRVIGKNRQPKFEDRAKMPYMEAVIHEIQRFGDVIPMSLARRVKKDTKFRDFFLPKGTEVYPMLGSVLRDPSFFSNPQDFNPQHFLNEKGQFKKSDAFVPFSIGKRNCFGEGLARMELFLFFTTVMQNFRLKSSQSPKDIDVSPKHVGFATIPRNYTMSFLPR

[2] = target: T1, CYP2A6; settings: 50 μM tranylcypromine pretreatment 1 h, then 100 μM coumarin 1 h
[3] = test system: CYP2A6-transduced BEAS-2B cells; assay: Cell viability by LDH release; assay type: cell-based; settings: flavoring agent at 500 μM, 2 h total exposure, 50 μM coumarin, Figure S4
Method in brief: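 CYP2A6-transduced BEAS-2B cells were grown to confluence in KGM and switched to KBM. They were exposed to flavoring agent at 500 μM for 1 h, then coumarin was added to 50 μM, for 2 h total, in triplicate wells. Medium was incubated 30 min with tetrazolium substrate and read at 490 nm absorbance. Maximal LDH was set by lysis buffer.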

Structure (SMILES)	IC50 [1] [µM]	inhibition of cellular CYP2A6 [1]	fluorescence (7-hydroxycoumarin formation) in CYP2A6-transduced cells [2]	mean percent of maximal LDH [3] [%]
CC(=O)OCCC(C)C [isoamyl acetate]	> 500	negligible inhibition	–	–
Cl.N[C@@H]1C[C@H]1c1ccccc1 (relative stereo) [tranylcypromine, trans-2-Phenylcyclopropylamine hydrochloride]	–	–	strongly reduced	–
O=C/C=C/c1ccccc1 [cinnamaldehyde, trans-cinnamaldehyde]	7.4	–	–	6.6
COc1cc(C=O)ccc1O [vanillin]	200	near-maximal inhibition	–	–
O=Cc1ccccc1 [benzaldehyde]	7.6	–	–	8.9

Source: article PMC10061538 (ACS Omega, 2023)
